The record followed here is ChEMBL document CHEMBL1130018, “Synthesis and anticonvulsant activities of 3,3-dialkyl- and 3-alkyl-3-benzyl-2-piperidinones (delta-valerolactams) and hexahydro-2H-azepin-2-ones (epsilon-caprolactams)” (J Med Chem, 1997).

pIC50: −log10 of the molar value. Where only a bound is given, the exact number is not on record here.

Data set [1] concerns the target GABA-A receptor; anion channel. The data set is described as follows: Ability to displace radioligand [35S]TBPS from Gamma-aminobutyric acid A receptor binding site in rat brain membranes. The format is cell membranes. The procedure, abridged: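 Values are mean and range from duplicate experiments, each run in triplicate. For some lactams the values are mean ± SEM of three experiments run in triplicate. Read-out is IC50 (mM) for displacement of [35S]TBPS.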

For data set [2], the system named is Mus musculus. As to the kind of experiment: Anticonvulsant activity expressed as dose at which 50% of the mice were protected from clonic seizures induced by pentylenetetrazole (85 mg/Kg). It counts as functional. The method, boiled down:
(§1)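 Mice were given at least four doses, with six animals per dose. Compound was dissolved in 30% polyethylene glycol and injected i.p. at 0.01 mL/g body weight. Challenge was pentylenetetrazole 85 mg/kg (clonic seizures) or maximal electroshock (tonic hindlimb extension). ED50 is the dose protecting 50%, with 95% fiducial limits.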

The species entered for data set [3] is Mus musculus. The data set is described as follows: Anticonvulsant activity expressed as dose at which 50% of the mice were protected from tonic hindlimb seizures induced by maximal electroshock (MES). It counts as functional. The procedure, abridged:
as §1

Data set [4] in a line: Neurotoxicity was evaluated by a rotarod test. The format is toxicity. The note with it: mouse. The method, boiled down:
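Mice were given at least four i.p. doses of compound in 30% polyethylene glycol at 0.01 mL/g, with six per dose, then tested on the rotorod. TD50 is the dose at which 50% failed, with 95% fiducial limits. Where these could not be calculated, the highest all-nontoxic dose and the lowest all-toxic dose are given instead.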

Data set [5] is described as follows: Protective Index (PI) determined as the ratio of toxic dose (TD50) and effective dose (ED50 (MES)). The format is ADME. The settings on record: mouse; read-out: PI. The method, boiled down:
(§2)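 The protective index was calculated as rotorod TD50 divided by the ED50 against PTZ- or MES-induced seizures. All values come from i.p. dosing in 30% polyethylene glycol in mice, six per dose.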

The nature of data set [6]: Protective Index (PI) determined as the ratio of toxic dose (TD50) and effective dose (ED50 (PTZ)). It counts as ADME. The note with it: mouse; read-out: PI. The procedure, abridged: as §2
The species named for data set [7] is Rattus norvegicus. As to the kind of experiment: Antagonism of compound (600 uM) induced potentiation of 3 uM GABA-mediated chloride currents in cultured rat hippocampal neurons. It counts as functional. The procedure, abridged:
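Cultured rat hippocampal neurons. Test compound was applied with 3 μM GABA, with and without α-isopropyl-α-methyl-γ-butyrolactone (3 mM). Peak current was normalized to the peak from 3 μM GABA alone on the same cell, where 100% means no change. Mean ± SEM over N cells; Student's t test compared compound alone with compound plus antagonist.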

The target of data set [8] is GABA-A receptor; anion channel (Rattus norvegicus) (UniProt O09028+P15431+P18506+P18508+P19969+P20236+P23574+P23576+P28471+P28473+P30191+P62813+P63079+P63138+Q91ZM7+Q9ES14). As to the kind of experiment: Induced potentiation of 3 uM GABA-mediated chloride currents at 1 mM in the presence of 3 mM alpha-IMGBL (picrotoxin antagonist). The format is functional. The method, boiled down: (§3)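 Whole-cell peak current evoked by 3 μM GABA, with test compound alone or with 3 mM α-isopropyl-α-methyl-γ-butyrolactone, in cultured rat hippocampal neurons. Each peak was normalized to the peak from 3 μM GABA alone on the same cell, with 100% meaning no change. Values are mean ± SEM over 5–14 cells. Alone vs plus antagonist was compared by Student's t test.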

For data set [9], the species on record is Rattus norvegicus. The data set is described as follows: Antagonism of compound (1 mM) induced potentiation of 3 uM GABA-mediated chloride currents in cultured rat hippocampal neurons. The format is functional. The procedure, abridged:
as §3

The species named for data set [10] is Rattus norvegicus. The data set is described as follows: Antagonism of compound (200 uM) induced potentiation of 3 uM GABA-mediated chloride currents in cultured rat hippocampal neurons. It counts as functional. The method, boiled down:
as §3

In data set [11] the test system is Mus musculus. As to the kind of experiment: Anticonvulsant activity expressed as dose at which 50% of the mice were protected from clonic seizures induced by pentylenetetrazole (85 mg/Kg); cytotoxicity observed at 300 mg/kg. The format is functional.
Data set [12] is filed under the species Rattus norvegicus. The data set is described as follows: Antagonism of compound (300 uM) induced potentiation of 3 uM GABA-mediated chloride currents in cultured rat hippocampal neurons. The format is functional. The method, boiled down:
as §3

In data set [1], `CCC1(C)CCCNC1=O` (configuration not stated) gave a pIC50 of 2.36. In addition, the ED50 worked out at 168 mg/kg in data set [2] and 199 mg/kg in [3]. The TD50 in data set [4] was 378 mg/kg. Also, the selectivity ratio in data set [5] was 1.9; in data set [6], 2.25.

`CCC1(C)CC(=O)NC1=O` (configuration not stated) [ETHOSUXIMIDE]: in data set [3], the 50% effective dose (ED50) is > 562 mg/kg. The molecule further showed a TD50 in data set [4] of 378 mg/kg. Besides, the selectivity ratio in data set [5] is < 0.67; in data set [6], 2.35.

On to `CCC1(Cc2ccccc2)CCCCNC1=O` (configuration not stated), for which the pIC50 in data set [1] was 4.05. The ED50 in data set [2] and in [3] was > 100 mg/kg throughout. Besides, the Response was 128% in [7] and 107% in data set [8]. Also, in [4], the TD50 was > 100 mg/kg.

As to `CC1CCCNC1=O` (configuration not stated), the pIC50 in [1] was 1.56. The TD50 in [4] is > 600 mg/kg.

For the molecule `CCC1(CC)CCNC1=O`, the selectivity ratio in [5] was found to be 1.49; in data set [6], 5.65.

The molecule `CCC1(CC)CCCNC1=O` had a pIC50 in data set [1] of 2.88. Moreover, the results for the 50% effective dose (ED50) in data set [2] and in [3] were 37 mg/kg and 54 mg/kg, respectively. For the same molecule, the Response came to 142% in [9] and 102% in data set [8]. In addition, the TD50 in data set [4] is 165 mg/kg. For the same molecule, the selectivity ratio in [5] is 3.06; in data set [6], 4.46.

The molecule `CC1(Cc2ccccc2)CCCNC1=O` (configuration not stated) gave a pIC50 in [1] of 3.14. The ED50 in data set [3] was 50 mg/kg. In addition, the TD50 in [4] was 125 mg/kg. Also, the selectivity ratio in data set [5] was determined as 2.5; in data set [6], 2.23.

`CCC1(CC)CCCCNC1=O` had a pIC50 in [1] of 3.42. The results for the ED50 in data set [2] and in data set [3] were 226 mg/kg and 178 mg/kg, respectively. The Response in data set [10] was determined as 117%; in data set [8], 105%. In addition, the TD50 in data set [4] came out at 131 mg/kg. The results for the selectivity ratio in data set [5] and in [6] were 0.74 and 0.58, respectively.

Molecule `O=C1NCCCC1Cc1ccccc1` (configuration not stated) had a pIC50 in data set [1] of 2.84. The median effective dose (ED50) in data set [2] was found to be 82 mg/kg; in data set [3], 41 mg/kg. The molecule further displayed a TD50 in data set [4] of 289 mg/kg. In addition, the values for the selectivity ratio in data set [5] and in data set [6] were 7.05 and 3.52, respectively.

Molecule `O=C1CCCCCN1` [CAPROLACTAM] had a pIC50 in data set [1] of 1.76. Besides, the median effective dose (ED50) in data set [3] and in data set [11] was > 300 mg/kg each time. Also, in [4], the TD50 is < 300 mg/kg. Besides, the selectivity ratio in data set [5] and in [6] was < 1 each time.

`CCC1(Cc2ccccc2)CCCNC1=O` (configuration not stated): the pIC50 in [1] was 3.57. The same molecule had an ED50 in data set [3] of 70 mg/kg. The Response in [12] amounted to 138%; in data set [8], 93%. For the same molecule, the TD50 in data set [4] is 103 mg/kg. Besides, the selectivity ratio in data set [5] came out at 1.47; in data set [6] it was 1.69.

In the case of `CCC1CCCCNC1=O` (configuration not stated), the pIC50 in data set [1] was 2.49. In addition, the figures for the ED50 in [2] and in [3] were 210 mg/kg and 249 mg/kg, respectively. Also, the TD50 in data set [4] amounted to 145 mg/kg. Moreover, the selectivity ratio in [5] turned out to be 0.58; in data set [6], 0.69.

As to `O=C1NCCC1Cc1ccccc1` (configuration not stated), the selectivity ratio was 3.51 in [5] and 2.03 in data set [6].

The molecule `CCC1(c2ccccc2)C(=O)NC(=O)NC1=O` [PHENOBARBITAL] came in with a median effective dose (ED50) in data set [3] of 17 mg/kg. In [4], the TD50 was found to be 88 mg/kg. Moreover, the selectivity ratio came to 5.18 in data set [5] and 4 in [6].

Turning to `CCC1CCCNC1=O` (configuration not stated), the pIC50 in [1] is 2.06. Further, the ED50 is 297 mg/kg in [2] and 550 mg/kg in [3]. Besides, the TD50 in data set [4] is > 325 mg/kg. In addition, the figures for the selectivity ratio in data set [5] and in data set [6] were > 0.59 and > 1.09, respectively.

`CCCC(CCC)C(=O)O` [VALPROIC ACID] returned a median effective dose (ED50) in [3] of 206 mg/kg.

Turning to `O=C1CCCCN1`, the pIC50 in data set [1] is 0.71. For the same molecule, in data set [3], the 50% effective dose (ED50) is > 600 mg/kg. Further, the TD50 in [4] is > 600 mg/kg.
